Reference: ChEMBL document CHEMBL4513216, “Probing the Open Global Health Chemical Diversity Library for Multistage-Active Starting Points for Next-Generation Antimalarials” (ACS Infect Dis, 2020)

Test: Toxicity liver stage against HepG2, at 10uM
Assay type: cell-based
Set-up: test concentration 10 uM, cell line HepG2-A16-CD81EGFP
Conditions: human, HepG2-A16-CD81EGFP cells; read-out: INHIBITION
Method in brief: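 Uninfected HepG2-A16-CD81EGFP cells, 3 × 10^3 per well, 1536-well, plated on prespotted compound at 10 μM final, parasite-free screening media added to match infected plates; puromycin 10 μM positive, DMSO 0.5% negative; run in parallel with 48 h PbLuc assay at 37 °C, 5% CO2; viability by CellTiter-Glo luminescence, normalized to controls.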

| SMILES | cytotoxicity at 10 µM [%] |
| --- | --- |
| Cn1ccnc1CN1C(=O)CO[C@H]2CN(Cc3ccc(F)c(F)c3)C[C@H]21 | -2.83 |
| COc1ccc(CN2CCOC[C@H](Oc3cccnc3)C2)cc1 | -4.03 |
| COc1ccc(CNC[C@H]2Cn3ccnc3CO2)cn1 | 8.73 |
| CCN(CC)S(=O)(=O)c1ccc2c(c1)N(Cc1ccncc1)C(=O)CS2 | -5.62 |
| O=C(Cn1cccc(S(=O)(=O)N2CCCC2)c1=O)c1ccccc1Cl | 1.08 |
| O=C(Nc1cnc(Oc2ccccc2)nc1)C1CC1 | 0.174 |
| Cc1ccc(C(=O)NCCn2nc(-n3cncn3)ccc2=O)c(C)c1 | -1.25 |
| CS(=O)(=O)NCc1cncc2c1CCN(C(=O)c1ccccn1)C2 | 0.734 |
| O=C(c1ccco1)N1Cc2nccn2CC(Cn2ncccc2=O)C1 (stereo not given) | 5.09 |
| O=C(c1cnccn1)N1CCC2(CCN(Cc3ccsc3)CC2)CC1 | 1.2 |
| O=C(c1ccncn1)N1CCO[C@H]2[C@@H](OCc3cccnc3)CC[C@@H]21 | -7.69 |
| O=C(O)[C@H]1OCC(=O)N(Cc2cccc(F)c2)[C@@H]1c1ccc(Cl)cc1 | 8.9 |
| CN1C[C@@H](C(=O)NC(C)(C)C)[C@@]2(CCc3ccccc3C(=O)N2)C1 | -3.79 |
| Cc1cnc(CC2COCCN(C(=O)CN3CCOCC3)C2)cn1 (stereo not given) | 9.07 |
| Cc1c(CN2CCCC(O)C2)[nH]c2ccc(F)cc12 (stereo not given) | 9.35 |
| Cc1cc(Oc2ccccc2)nc(C2CCCCN2)n1 (stereo not given) | -2.64 |
| CC(C)S(=O)(=O)N1C[C@@H](c2ccccc2)[C@H]2[C@H]1CCCCCN2C | 0.247 |
| CN1CCN(c2ncccc2N)CC1 | 11.5 |
| CN(CCc1ccccn1)C(=O)Nc1cc(C(F)(F)F)c[nH]c1=O | 17.2 |
| O=S(=O)(c1ccccc1)N1CCCC(Cn2cncn2)C1 (stereo not given) | -4.28 |
| CCC1CN(CC(=O)NC2(C#N)CCCC2)CCN1CCOC (stereo not given) | 4.56 |
| Cc1ncsc1C(=O)N1CCCC1c1c(C)nn(C)c1C (stereo not given) | 0.71 |

| SMILES | cytotoxicity at 10 µM [%] |
| --- | --- |
| N#Cc1cccnc1N1CCC(Nc2ccccc2)C1 (stereo not given) | -3.37 |
| N#CC1(NC(=O)c2nccc3ccccc23)CCC2(CC1)OCCO2 | 2.48 |
| COc1ccc2c(c1)CN(c1nc(C)cc(C)n1)CC2 | -0.734 |
| CCN(CC)c1ccc(CNC(=O)c2cccc(C)n2)cn1 | 9.47 |
| Cc1nc(C)c(C(=O)N(C)Cc2cnn(C)c2)s1 | -1.57 |
| Cc1ccc(C(=O)N(C)CC(=O)Nc2cccc(C)n2)cn1 | -21.2 |
| CCOCCNC(=O)Cc1cccc(I)c1 | 9.62 |
| CCC(=O)N1CCCN(C(=O)C2SCCc3sccc32)CC1 (stereo not given) | -8.98 |
| Cc1cnn(CC2CCCCN2CC(=O)Nc2nncs2)c1 (stereo not given) | -0.208 |
| COCCn1cc(C(=O)N2CCCC2c2cccc(C)c2)ccc1=O (stereo not given) | 5.59 |
| CC(C)CC(=O)NCCCc1cc(N)n(-c2ccccc2)n1 | -5.29 |
| CCCc1cc(NC2CCc3nc(CC)nn3C2)n2ncnc2n1 (stereo not given) | -16.3 |
| CCN(C(c1cccnc1)c1ccc(F)cc1F)S(C)(=O)=O (stereo not given) | 10.8 |
| Cc1ccc(C(=O)N2CCCN(C)c3ccc(F)cc32)o1 | -5.26 |
| OC1CCN(c2ccnc3c(F)cc(Br)cc23)CC1 | 11.6 |
| Cc1cnn(CC2CCCCN2C(=O)c2ccc(C#N)c(C)n2)c1 (stereo not given) | -1.18 |
| Cn1[nH]c(C2CC2)c(-c2ccc3c(c2)OCO3)c1=N | -47.5 |
| CN(C)CCn1ccc2cc(NC(=O)NCc3ncnn3C)ccc21 | -6.52 |
| CCCc1noc(CCC(=O)N2CCCC(c3ccn[nH]3)C2)n1 (stereo not given) | 12.2 |
| O=C1COc2cc(C(=O)NCc3ccc(Cl)s3)ccc2N1 | 1.55 |
| NS(=O)(=O)c1cnn(CCC(=O)N(Cc2ccccc2)C2CC2)c1 | 4.53 |
| O=C(Nc1cccc(Cn2cccn2)c1)N1CCCC(N2CCCC2)C1 (stereo not given) | 4.13 |

| SMILES | cytotoxicity at 10 µM [%] |
| --- | --- |
| O=C(Nc1ccc(F)cc1F)N(CCC(F)(F)F)C[C@H](O)CO | -7.64 |
| NC(=O)C1CCN(Cc2ccc(S(=O)(=O)N3CCCC3)o2)CC1 | 1.04 |
| Cc1csc(N2CCN(Cc3ccn(C)c(=O)c3)CC2)n1 | 8.08 |
| CC(C)(C)CCN1CCN(Cn2nccc2-c2cccnc2)CC1 | 23.2 |
| Cc1ccc(CCNC(=O)NC2CCN(CC(F)(F)F)C2=O)cn1 (stereo not given) | 4.75 |
| CCc1nc(CN2CCCC(N(C)Cc3cnc(C)s3)C2)no1 (stereo not given) | 2.89 |
| Cc1nc(C)n(CC2CCCN2CC(=O)NCc2ccco2)n1 (stereo not given) | -18.5 |
| Cc1n[nH]c(C)c1C1COCCN1C(=O)Cc1cccc(F)c1 (stereo not given) | -10.7 |
| Cc1ccc(N2CCCC3(CCN(C(=O)CC(F)(F)F)C3)C2)nn1 (stereo not given) | -108 |
| O=C(Cc1ccco1)N1C[C@H]2CCC[C@@]2(COCC2CC2)C1 | -108 |
| COCc1cnc2n1CCN(C(=O)c1cn(C)c3ccccc13)C2C (stereo not given) | -108 |
| O=C1COC2(CCN(c3ccccn3)CC2)CN1Cc1ccccn1 | -0.861 |
| CCn1cc2c(n1)C(COC)CN(C(=O)COc1ccccc1C)C2 (stereo not given) | 0.719 |
| Cc1ncoc1C(=O)N1CCn2c(COCC3CC3)cnc2C1C (stereo not given) | -1.67 |
| COCc1cc(CNCc2c(C)n(CC(C)C)c3ccccc23)n[nH]1 | 12 |
| CC(C)[C@H]1CN(Cc2c[nH]nn2)C[C@@H]1NC(=O)C1CCOCC1 | 22.3 |
| COCC(C)N1CCc2onc(-c3ccc(F)c(F)c3)c2C1 (stereo not given) | -4.31 |
| CCn1ccnc1CN1CCN(Cc2ccc(C)o2)[C@@H]2CS(=O)(=O)C[C@@H]21 | -11.2 |
| CCCN1CCCn2nc(CNC(=O)CCOC)cc2C1 | -12.2 |
| CCOc1ccc(C(=O)N2CCC(Oc3ccccc3)(C(=O)O)CC2)o1 | 14.1 |
| c1cncc(CN(Cc2ccsc2)Cc2ccc(C3CCCCO3)o2)c1 (stereo not given) | 14.8 |
| CCCn1cc(NC(=O)NCC2CCS(=O)(=O)C2)nn1 (stereo not given) | 0.186 |

| SMILES | cytotoxicity at 10 µM [%] |
| --- | --- |
| O=C1CC2(CCN(Cc3ccc(C(F)(F)F)nc3)CC2)CN1 | -6.33 |
| CNC(=O)c1ccc(-n2c(COCC(=O)O)nc3c(C)cccc32)o1 | -3.33 |
| CN(C)Cc1ccc(C2CCCCN2C(=O)c2cc(=O)[nH]c(=O)[nH]2)cc1 (stereo not given) | -3.95 |
| CC(C)(O)CCc1ccc(C(=O)NCCC2CCCOC2)cc1 (stereo not given) | 0.782 |
| CN(CCc1nc2cc(Cl)ccc2[nH]1)C(=O)c1ncn[nH]1 | -53.7 |
| CCCS(=O)(=O)N[C@H]1CN(c2ncccc2C(N)=O)C[C@@H]1C(C)C | 5.78 |
| O=C(CCSc1ccc2c(c1)OCCO2)NCC1CCS(=O)(=O)C1 (stereo not given) | -4.01 |
| O=C1CCC2(CCOC2)CN1Cc1ccc2nsnc2c1 (stereo not given) | -7.73 |
| Cc1cccc(OC2(C(=O)O)CCN(C(=O)CCc3ccco3)CC2)c1 | 4.3 |
| Cc1ncc(C(=O)N2CCCC(C(=O)CCc3ccccc3)C2)s1 (stereo not given) | 19.4 |
| Cc1nc(CN(C)C(=O)c2ccc(Cn3cnnn3)cc2)cs1 | -15.4 |
| CCN(Cc1noc(C)n1)C(=O)C(c1ccc(C)cc1)N(C)C (stereo not given) | -5.21 |
| Cc1ccc(C(=O)N2CCCC3(C2)C(=O)N(C)c2ccccc23)c(=O)[nH]1 (stereo not given) | -7.52 |
| CC(=O)N1CCCC(C(=O)N2CCN(c3cnn(C)c(=O)c3)CC2)C1 (stereo not given) | 0.761 |
| CCc1cc(N[C@H]2CCC[C@H]2CO)n2nc(C)c(C)c2n1 | 3.41 |
| CCOCC1CCN(C(=O)C(c2ccccc2F)N(C)C)CC1 (stereo not given) | 5.06 |
| CC(C)(C)OC(=O)NC1CCCN(Cc2cccs2)C1 (stereo not given) | -40.7 |
| Cc1nc(N2CCN(C(=O)c3ccccc3)CC2)cc(-n2ccnc2)n1 | 0.0237 |
| CCC(C)c1ccc(NC(=O)C2CCN(C(=O)COC)CC2)cc1 (stereo not given) | -3.16 |
| Cc1cc(CN[C@@H](C)C(N)=O)c(C)s1 | -6.55 |
| CC(C)C(C)N(Cc1ccccn1)Cc1ccco1 (stereo not given) | -1.99 |
| O=C1Nc2ccccc2C12CCCN(Cc1ccncc1)C2 (stereo not given) | 4.32 |

| SMILES | cytotoxicity at 10 µM [%] |
| --- | --- |
| CNc1cc(C)nc(N2CCC3(CC2)[C@H](O)C[C@@H]3OCCO)n1 | -1.82 |
| Cc1cc(NCc2cc3n(n2)CCCN(C(=O)N(C)C)C3)ncn1 | -11.4 |
| Cc1cc(N2CCN3CCCCC3C2)n2nc(C)c(C)c2n1 (stereo not given) | -10.4 |
| Cc1cc(-c2nn(C)c(Cl)c2CN2CCOCC2CC(=O)O)no1 (stereo not given) | -12.2 |
| COc1ccccc1OCCNC(=O)CN1CCN(C)CC1C (stereo not given) | -12.1 |
| CC(C)c1ncc2c(n1)CN(Cc1nc(-c3ccco3)no1)CC2 | -11.4 |
| c1ccc(-n2ccc(CNC3CCc4ncnn4C3)n2)cc1 (stereo not given) | -2.57 |
| CCCc1nnc(NC(=O)Cc2c(C)nc(C)[nH]c2=O)s1 | -10.7 |
| Cc1cc(NC(=O)CN2CCc3cncnc3C2)no1 | -11.5 |
| Cc1ccc2[nH]c(C(=O)N3CCCC3Cn3cccn3)cc2c1 (stereo not given) | -12 |
| Cn1cc(CCNC(=O)NC2CCN(Cc3ccccn3)CC2)cn1 | -16.4 |
| COc1ccc(NC(=O)NCCCn2nc3ccccn3c2=O)cc1 | -13.3 |
| CC1CCCCN1CCNC(=O)c1ccn(-c2cccc(F)c2)n1 (stereo not given) | -26 |
| Cc1csc(N2CCCN(C(=O)C(C(C)C)n3cncn3)CC2)n1 (stereo not given) | -7.71 |
| CCOc1ccccc1-c1cc(N)[nH]n1 | 5.75 |
| Cc1ccc(C(=O)N2CC[C@H]3[C@@H]2CCC(=O)N3c2ccccc2)cn1 | -112 |
| Cc1oncc1C(=O)NCc1cc(=O)n2c(n1)CN(C)CCC2 | 5.02 |
| Cn1nc(C2CNCCO2)cc1CCOc1ccc(Cl)cc1 (stereo not given) | -7.72 |
| O=C(NC[C@]12COC[C@H]1CN(Cc1cccnc1)C2)C1CCC1 | -105 |
| Cc1ccc(CN2CCC3(CC2)NC(=O)CC3c2ccncc2)cc1C (stereo not given) | 3.75 |
| O=C(C1=CCCC1)N1C[C@@H]2COC[C@]2(COc2ncccc2F)C1 | -99.3 |
| c1cnn(Cc2cn3c(n2)CN(Cc2nccs2)CC3)c1 | 2.76 |
